Molecules are shown by their SMILES. Some results are limits rather than exact numbers.

The record followed here is ChEMBL document CHEMBL3853289, “Eucarobustols A-I, Conjugates of Sesquiterpenoids and Acylphloroglucinols from Eucalyptus robusta” (J Nat Prod, 2016).

The nature of experiment [1]: Cytotoxicity against human HL60 cells assessed as reduction in cell viability after 72 hrs by MTT assay. The experiment is classed as functional, cell-based. Particulars: HL-60, 72 h. The method, boiled down: (§1)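 Cytotoxicity was tested against the HL-60 human leukemia and A-549 human lung adenocarcinoma lines, with adriamycin as the positive control. Potency was expressed as IC50.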
Background: Tetrazolium dyes change colour on reduction, which living cells bring about.

Experiment [2] can be described thus: Cytotoxicity against human A549 cells assessed as reduction in cell viability incubated for 72 hrs by SRB assay. The experiment is classed as functional, cell-based. Particulars: A549, 72 h. The method in brief: as §1
A general note: In SRB staining, fixed cells bind dye roughly in proportion to their protein.

Experiment [3] addresses T1, Tyrosine-protein phosphatase non-receptor type 1 (Homo sapiens, UniProt P18031).
T1 sequence (P18031 whole entry): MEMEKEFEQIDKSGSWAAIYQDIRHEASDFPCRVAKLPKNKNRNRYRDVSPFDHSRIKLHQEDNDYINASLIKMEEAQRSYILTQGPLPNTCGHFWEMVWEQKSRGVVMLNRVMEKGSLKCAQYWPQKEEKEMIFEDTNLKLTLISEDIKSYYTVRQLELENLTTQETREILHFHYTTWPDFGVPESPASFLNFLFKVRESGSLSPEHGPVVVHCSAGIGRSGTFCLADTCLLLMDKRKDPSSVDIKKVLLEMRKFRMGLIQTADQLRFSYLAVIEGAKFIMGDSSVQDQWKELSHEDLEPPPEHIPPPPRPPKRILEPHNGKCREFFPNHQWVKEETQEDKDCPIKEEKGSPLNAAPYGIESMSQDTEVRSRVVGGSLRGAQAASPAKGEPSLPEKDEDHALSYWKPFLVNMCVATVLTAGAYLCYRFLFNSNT
Description: Inhibition of PTP1B (unknown origin) using pNPP as substrate after 3 mins by colorimetric analysis.

In general, IC50 refers to the concentration that inhibits the measured activity by half. For the molecule `CC(C)CC(c1c(O)c(C=O)c(O)c(C=O)c1O)[C@@]1(C)CC[C@H]2C1=C[C@H](C(C)(C)O)CC[C@H]2C` (some centres not stated), the IC50 in experiment [1] and in experiment [2] was over 10 µM throughout.
`CC(C)C[C@H](c1c(O)c(C=O)c(O)c(C=O)c1O)[C@@]1(C)CC[C@@H]2[C@@H]1[C@H]1[C@@H](CC[C@@]2(C)O)C1(C)C` [MACROCARPAL B]: the IC50 in experiment [1] and in experiment [2] was over 10 µM each time.
With `CC1=C2CC[C@](C)([C@@H](CC(C)C)c3c(O)c(C=O)c(O)c(C=O)c3O)[C@H]2[C@H]2[C@@H](CC1)C2(C)C`, the IC50 was over 10 µM in experiment [1], 4.5 µM in experiment [3] and over 10 µM in experiment [2].
On to `CC(C)C[C@H](c1c(O)c(C=O)c(O)c(C=O)c1O)[C@@]1(C)CC[C@H]2C1=C[C@H](C(C)(C)O)CC[C@H]2C`, for which the IC50 in experiment [1] and in experiment [2] was over 10 µM each time.
As to `CC(C)C[C@@H](c1c(O)c(C=O)c(O)c(C=O)c1O)[C@@]1(C)CC[C@@H]2[C@@H]1[C@H]1[C@@H](CC[C@@]2(C)O)C1(C)C` [MACROCARPAL A], the IC50 in experiment [1] and in experiment [2] was over 10 µM throughout.
`CC(C)C[C@@H](c1c(O)c(C=O)c(O)c(C=O)c1O)[C@@]1(C)CCC2=C1[C@H]1[C@@H](CC[C@H]2C)C1(C)C`: the results for the IC50 in experiment [1], in experiment [3] and in experiment [2] were over 10 µM, 1.6 µM and over 10 µM, respectively.
Regarding `CC(C)CC(c1c(O)c(C=O)c(O)c(C=O)c1O)C1CC[C@@H](C)C2=C[C@H](C(C)(C)O)CC[C@]21C` (some centres not stated), the half-maximal inhibitory concentration (IC50) in experiment [1] and in experiment [2] was over 10 µM each time.
For `CO[C@]1(C)CC[C@@H]2[C@H]([C@H]3[C@H]1CC[C@]3(C)[C@@H](CC(C)C)c1c(O)c(C=O)c(O)c(C=O)c1O)C2(C)C`, the values for the IC50 in experiment [1], in experiment [3] and in experiment [2] were over 10 µM, 4.1 µM and over 10 µM, respectively.
Take `CC(C)C[C@@H](c1c(O)c(C=O)c(O)c(C=O)c1O)[C@@]1(C)CC=C2[C@H](C)CC[C@@H]3[C@H]([C@@H]21)C3(C)C`: the concentration for half-maximal inhibition (IC50) was over 10 µM in experiment [1], 1.8 µM in experiment [3] and over 10 µM in experiment [2].
`CC(C)C[C@H](c1c(O)c(C=O)c(O)c(C=O)c1O)[C@H]1CC[C@@H](C)[C@@]2(C)C1=CC[C@@H]1[C@H]2C1(C)C`: in experiment [3], half-maximal inhibition (IC50) was put at 1.3 µM.
In the case of `CC(C)C[C@H](c1c(O)c(C=O)c(O)c(C=O)c1O)[C@@H]1CC[C@@](C)(O)[C@@H]2[C@@H]3[C@H](CC[C@]21C)C3(C)C`, the IC50 in experiment [1] and in experiment [2] was over 10 µM in each case.
With `C=C1CC[C@@H]2[C@H]([C@H]3[C@H]1CC[C@]3(C)[C@@H](CC(C)C)c1c(O)c(C=O)c(O)c(C=O)c1O)C2(C)C` [MACROCARPAL C], the IC50 in experiment [1] and in experiment [2] was over 10 µM each time.
Consider `CC(C)C[C@H](c1c(O)c(C=O)c(O)c(C=O)c1O)[C@@]1(C)CC=C2[C@H](C)CC[C@@H]3[C@H]([C@@H]21)C3(C)C`, for which the IC50 in experiment [1] was over 10 µM; in experiment [3], 3 µM; in experiment [2], over 10 µM.
In experiment [3], `C=C(C)[C@@H]1C=C2[C@@H](C)CC[C@@H]([C@@H](CC(C)C)c3c(O)c(C=O)c(O)c(C=O)c3O)[C@]2(C)CC1` yielded a concentration for half-maximal inhibition (IC50) of 2.9 µM.
As for `CC(C)C[C@@H](c1c(O)c(C=O)c(O)c(C=O)c1O)[C@H]1CC[C@@H](C)[C@@]2(C)C1=CC[C@@H]1[C@H]2C1(C)C`, it took 4.3 µM to reach half-maximal inhibition in experiment [3] (IC50).
Regarding `CC(C)C[C@@H](c1c(O)c(C=O)c(O)c(C=O)c1O)[C@@]1(C)CC[C@@H]2[C@@H]1[C@H]1[C@@H](CC[C@]2(C)O)C1(C)C`, the IC50 was over 10 µM in experiment [1], 5.6 µM in experiment [3] and over 10 µM in experiment [2].
With `CC(=O)CC[C@@H]1[C@H]([C@H]2C(=O)CC[C@]2(C)[C@H](CC(C)C)c2c(O)c(C=O)c(O)c(C=O)c2O)C1(C)C`, the half-maximal inhibitory concentration (IC50) in experiment [1] and in experiment [2] was over 10 µM each time.
Take `CC(C)CC(=O)c1c(O)c(C=O)c(O)c(C[C@@]2(C)CC[C@H]3C2=C[C@H](C(C)(C)O)CC[C@H]3C)c1O`: the IC50 in experiment [1] is over 10 µM; in experiment [3], 4.3 µM; in experiment [2], over 10 µM.
Regarding `CC(C)C[C@@H](c1c(O)c(C=O)c(O)c(C=O)c1O)[C@@H]1CC[C@@](C)(O)[C@@H]2[C@@H]3[C@H](CC[C@]21C)C3(C)C`, the half-inhibitory concentration (IC50) in experiment [1] and in experiment [2] was over 10 µM each time.
